Assay results as given in ChEMBL document CHEMBL1124143, “Nonisomerizable analogues of (Z)- and (E)-4-hydroxytamoxifen. Synthesis and endocrinological properties of substituted diphenylbenzocycloheptenes” (1988).

Experiments:
[1] = molecular target: T1, Estrogen receptor (Rattus norvegicus) (UniProt P06211+Q62986); test: In vivo uterotrophic effect in estradiol stimulated immature rats; type: functional, organism-based
How it was run: (§1)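 Immature female Sprague-Dawley rats got daily subcutaneous injections of compound in 0.1 mL peanut oil for 3 days and were killed on day 4. Read-out was uterine weight (mg).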

[2] = molecular target: T1, Estrogen receptor (Rattus norvegicus); test: In vivo anti-uterotrophic effect in 0.2 ug estradiol benzoate stimulated immature rats at 12.5 ug; type: functional, organism-based; how it was run: as §1
[3] = molecular target: T1, Estrogen receptor (Rattus norvegicus); test: In vivo anti-uterotrophic effect in 0.2 ug estradiol benzoate stimulated immature rats at 25 ug; type: functional, organism-based; how it was run: as §1
[4] = molecular target: T1, Estrogen receptor (Rattus norvegicus); test: In vivo anti-uterotrophic effect in 0.2 ug estradiol benzoate stimulated immature rats at 50 ug; type: functional, organism-based; how it was run: as §1
MCF7 [5] = test: Inhibition of MCF-7 human mammary tumor cell proliferation at 1*10e-8M; type: functional
How it was run: (§2)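 MCF-7 cells were plated at 5000 cells/mL. […] Cell number was read as colour intensity at 540 nm. Values are means of optical density from four separate cultures, […]. Statistics were one-way ANOVA with Newman-Keuls test.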

MCF7 [6] = test: Inhibition of 1*10e-7 M estradiol induced proliferation of MCF-7 human mammary tumor cells at 1*10e-6 M; type: functional; how it was run: as §2
MCF7 [7] = test: Inhibition of 1*10e-7 M estradiol induced proliferation of MCF-7 human mammary tumor cells at 1*10e-7 M; type: functional; how it was run: as §2
MCF7 [8] = test: Inhibition of 1*10e-7 M estradiol induced proliferation of MCF-7 human mammary tumor cells at 1*10e-8M; type: functional; how it was run: as §2
MCF7 [9] = test: (§3) Inhibition of 1*10e-8M estradiol induced proliferation of MCF-7 human mammary tumor cells; type: functional; how it was run: as §2
MCF7 [10] = test: Inhibition of MCF-7 human mammary tumor cell proliferation at 1*10e-7 M; type: functional; how it was run: as §2
MCF7 [11] = test: Inhibition of MCF-7 human mammary tumor cell proliferation; type: functional; how it was run: as §2
MCF7 [12] = test: Inhibition of MCF-7 human mammary tumor cell proliferation at 1*10e-6 M; type: functional; how it was run: as §2
[13] = molecular target: Estrogen receptor (Homo sapiens) (UniProt Q92731+P03372); test: Inhibition of [3H]estradiol binding to Estrogen receptor of MCF-7 cell lysate […]; type: cell-based
MCF7 [14] = test: Inhibition of MCF-7 human mammary tumor cell proliferation 1*10e-7 M; type: functional; how it was run: as §2
MCF7 [15] = test: Inhibition of 1*10e-8M estradiol induced proliferation of MCF-7 human mammary tumor cells at 1*10e-7 M; type: functional; how it was run: as §2
MCF7 [16] = test: as §3; type: functional; how it was run: as §2; remark: listed apart in the source
[17] = molecular target: T1, Estrogen receptor (Rattus norvegicus); test: In vivo anti-uterotrophic effect in 0.2 ug estradiol benzoate stimulated immature rats at 10 ug; type: functional, organism-based; how it was run: as §1
[18] = molecular target: T1, Estrogen receptor (Rattus norvegicus); test: In vivo anti-uterotrophic effect in 0.2 ug estradiol benzoate stimulated immature rats at 20 ug; type: functional, organism-based; how it was run: as §1
[19] = molecular target: T1, Estrogen receptor (Rattus norvegicus); test: In vivo anti-uterotrophic effect in 0.2 ug estradiol benzoate stimulated immature rats at 5 ug; type: functional, organism-based; how it was run: as §1

## C[C@]12CC[C@@H]3c4ccc(OC(=O)c5ccccc5)cc4CC[C@H]3[C@@H]1CC[C@@H]2O
[1]
  Uterine weight: 108

## CN(C)CCOc1ccc(C2=C(c3ccccc3)CCCc3ccccc32)cc1
[2]
  Uterine weight: 92
[3]
  Uterine weight: 75
[4]
  Uterine weight: 77

## CN(C)CCOc1ccc2c(c1)CCCC(c1ccccc1)=C2c1ccc(O)cc1
MCF7 [5]
  Optical density: 0.44
MCF7 [6]
  Optical density: 0.363
MCF7 [7]
  Optical density: 0.566
MCF7 [8]
  Optical density: 0.659
MCF7 [9]
  Optical density: 0.707
MCF7 [10]
  Optical density: 0.328
MCF7 [11]
  Optical density: 0.337
MCF7 [12]
  Optical density: 0.162

## CN(C)CCOc1ccc(C2=C(c3ccccc3)CCCc3cc(O)ccc32)cc1
[13]
  relative binding affinity (RBA): 1.5
MCF7 [5]
  Optical density: 0.126
MCF7 [14]
  Optical density: 0.066
MCF7 [6]
  Optical density: 0.068
MCF7 [9]
  Optical density: 0.727
MCF7 [15]
  Optical density: 0.147
MCF7 [16]
  Optical density: 0.52
MCF7 [11]
  Optical density: 0.417
MCF7 [12]
  Optical density: 0.083
[17]
  Uterine weight: 72
[18]
  Uterine weight: 71
[19]
  Uterine weight: 75
